{"source": "ChEMBL document CHEMBL4622914", "about": "“Development of a bioavailable boron-containing PI-103 Bioisostere, PI-103BE” (Bioorg Med Chem Lett, 2020)", "key": {"[1]": {"system": "A549", "assay": "Antiproliferative activity against human A549 cells assessed as reduction in cell viability incubated for 4 days by coulter counter method", "assay_type": "functional, cell-based", "conditions": "A549, 96 h", "procedure,_shortened": "(§1)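 Cancer cells were seeded at 50,000 per well in DMEM with 5% FBS. They were exposed to six compound doses for 4 days, with DMSO as vehicle control and a reference inhibitor as positive control. Cells were counted by Coulter counter. Survival ratio is treated cell number over vehicle cell number. IC50 was taken from dose–response curves. Triplicate experiments.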"}, "[2]": {"system": "MDA-MB-231", "assay": "Antiproliferative activity against human MDA-MB-231 cells assessed as reduction in cell viability incubated for 4 days by coulter counter method", "assay_type": "functional, cell-based", "conditions": "MDA-MB-231, 96 h", "procedure,_shortened": "as §1"}, "[3]": {"system": "HeLa", "assay": "Antiproliferative activity against human HeLa cells assessed as reduction in cell viability incubated for 4 days by coulter counter method", "assay_type": "functional, cell-based", "conditions": "96 h", "procedure,_shortened": "as §1"}, "[4]": {"system": "CWR22R", "assay": "Antiproliferative activity against human 22Rv1 cells assessed as reduction in cell viability incubated for 4 days by coulter counter method", "assay_type": "functional, cell-based", "conditions": "22Rv1, 96 h", "procedure,_shortened": "as §1"}, "[5]": {"system": "PC-3", "assay": "Antiproliferative activity against human PC3 cells assessed as reduction in cell viability incubated for 4 days by coulter counter method", "assay_type": "functional, cell-based", "conditions": "PC-3, 96 h", "procedure,_shortened": "(§2)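 Cells seeded at 50,000 per well in DMEM with 5% FBS, exposed to six concentrations of compound for 4 days; DMSO as vehicle control. Cell numbers counted on a Coulter counter; survival ratio = treated/vehicle cell count. IC50 taken from dose-response curves. Triplicate experiments, mean ± SD.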"}, "[6]": {"system": "SK-OV-3", "assay": "Antiproliferative activity against human SKOV3 cells assessed as reduction in cell viability incubated for 4 days by coulter counter method", "assay_type": "functional, cell-based", "conditions": "SK-OV-3, 96 h", "procedure,_shortened": "as §2"}, "[7]": {"assay": "Stability of compound in cell culture medium assessed as compound hydrolysis measured after 0.5 hrs", "assay_type": "physicochemical"}, "[8]": {"assay": "Stability of compound in cell culture medium assessed as compound hydrolysis measured after 1 hr", "assay_type": "physicochemical"}, "[9]": {"assay": "Stability of compound in cell culture medium assessed as compound hydrolysis measured after 3 hrs", "assay_type": "physicochemical"}, "[10]": {"assay": "Stability of compound in cell culture medium assessed as compound hydrolysis measured after 8 hrs", "assay_type": "physicochemical"}, "[11]": {"assay": "Stability of compound in cell culture medium assessed as compound hydrolysis measured after 24 hrs", "assay_type": "physicochemical"}, "[12]": {"assay": "Drug concentration in ovariectomized nu/nu mouse plasma at 10 mg/kg, ip measured after 0.5 hrs by UHPLC-MS analysis", "assay_type": "ADME, organism-based", "conditions": "female"}, "[13]": {"assay": "Drug concentration in ovariectomized nu/nu mouse plasma at 10 mg/kg, ip measured after 1 hr by UHPLC-MS analysis", "assay_type": "ADME, organism-based", "conditions": "female"}, "[14]": {"assay": "Drug concentration in ovariectomized nu/nu mouse plasma at 10 mg/kg, ip measured after 3 hrs by UHPLC-MS analysis", "assay_type": "ADME, organism-based", "conditions": "female"}, "[15]": {"assay": "Drug concentration in ovariectomized nu/nu mouse plasma at 10 mg/kg, ip measured after 8 hrs by UHPLC-MS analysis", "assay_type": "ADME, organism-based", "conditions": "female"}, "[16]": {"assay": "Cmax in ovariectomized nu/nu mouse at 10 mg/kg, ip measured upto 24 hrs by UHPLC-MS analysis", "assay_type": "ADME, organism-based", "parameters": "dose 10 mg/kg, route intraperitoneal", "conditions": "female, in vivo"}, "[17]": {"assay": "Tmax in ovariectomized nu/nu mouse at 10 mg/kg, ip measured upto 24 hrs by UHPLC-MS analysis", "assay_type": "ADME, organism-based", "conditions": "female, in vivo"}, "[18]": {"assay": "Half life in ovariectomized nu/nu mouse at 10 mg/kg, ip measured upto 24 hrs by UHPLC-MS analysis", "assay_type": "ADME, organism-based", "conditions": "female, in vivo", "procedure,_shortened": "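Female ovariectomized Nu/Nu mice, 4–6 weeks old, received a single 10 mg/kg i.p. dose as an ethanol solution. Blood was drawn from the orbital sinus at 0.5, 1, 3, 8 and 24 h, one sampling per group, into EDTA. Plasma was spun at 4 °C and stored at −80 °C. Parent and metabolites were quantified by C18 UHPLC–TSQ Vantage MS/MS.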"}, "[19]": {"assay": "AUC in ovariectomized nu/nu mouse at 10 mg/kg, ip measured upto 24 hrs by UHPLC-MS analysis", "assay_type": "ADME, organism-based", "parameters": "dose 10 mg/kg, time < 24 hr, route intraperitoneal", "conditions": "female, in vivo"}}}
{"smiles": "Oc1cccc(-c2nc(N3CCOCC3)c3oc4ncccc4c3n2)c1", "note": "[PI-103]", "values": [{"measurement": "IC50", "setting": "[1]", "result": 180, "unit": "nM"}, {"measurement": "IC50", "setting": "[2]", "result": 140, "unit": "nM"}, {"measurement": "IC50", "setting": "[3]", "result": 160, "unit": "nM"}, {"measurement": "IC50", "setting": "[4]", "result": 100, "unit": "nM"}, {"measurement": "IC50", "setting": "[5]", "result": 170, "unit": "nM"}, {"measurement": "IC50", "setting": "[6]", "result": 110, "unit": "nM"}, {"measurement": "Drug degradation", "setting": "[7]", "result": 0.05, "unit": "µM"}, {"measurement": "Drug degradation", "setting": "[8]", "result": 0.08, "unit": "µM"}, {"measurement": "Drug degradation", "setting": "[9]", "result": 0.12, "unit": "µM"}, {"measurement": "Drug degradation", "setting": "[10]", "result": 0.12, "unit": "µM"}, {"measurement": "Drug degradation", "setting": "[11]", "result": 0.14, "unit": "µM"}, {"measurement": "concentration at 0.5 h", "setting": "[12]", "result": 0.1, "unit": "ng/mL"}, {"measurement": "concentration at 1 h", "setting": "[13]", "result": 1.4, "unit": "ng/mL"}, {"measurement": "concentration at 3 h", "setting": "[14]", "result": 1, "unit": "ng/mL"}, {"measurement": "concentration at 8 h", "setting": "[15]", "result": 0.3, "unit": "ng/mL"}, {"measurement": "Cmax", "setting": "[16]", "result": 1.4, "unit": "ng/mL"}, {"measurement": "Tmax", "setting": "[17]", "result": 1, "unit": "h"}, {"measurement": "half-life", "setting": "[18]", "result": 2, "unit": "h"}, {"measurement": "AUC at 24 h", "setting": "[19]", "result": 9.7, "unit": "ng·h/mL"}]}
